We go through 49 molecules from ChEMBL document CHEMBL1149666, “Novel 1-(azacyclyl)-3-arylsulfonyl-1H-pyrrolo[2,3-b]pyridines as 5-HT6 agonists and antagonists” (Bioorg Med Chem, 2007).

The target of test [1] is T1, 5-hydroxytryptamine receptor 6 (Homo sapiens, UniProt P50406). Description: Displacement of [3H]LSD from cloned human 5HT6 expressed in HeLa cells. The test is classed as cell-based. The essentials:
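Radioligand binding used [3H]-LSD on human-cloned 5-HT6 receptors stably transfected in HeLa cells. Ki values were determined in triplicate.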

The target of test [2] is T1, 5-hydroxytryptamine receptor 6. Description: Agonist activity at human 5HT6 expressed in HeLa cells assessed as intracellular cAMP level by radioimmunoassay. It counts as functional, cell-based.
Test [3] has the same target. The test is described as follows: Antagonist activity at human 5HT6 expressed in HeLa cells assessed as intracellular cAMP level by radioimmunoassay. It counts as functional, cell-based. The essentials:
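Stably transfected h5-HT6 HeLa cells were washed in Krebs buffer and preincubated 5 min at 37 °C in Krebs with 500 μM IBMX. Test compound was then added at 0.1–10000 nM for 10 min at 37 °C. The reaction was stopped with 0.5 M perchloric acid, and intracellular cAMP was measured by scintillation proximity RIA. IC50 and Imax were determined in triplicate.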

T1 sequence (P50406 whole entry): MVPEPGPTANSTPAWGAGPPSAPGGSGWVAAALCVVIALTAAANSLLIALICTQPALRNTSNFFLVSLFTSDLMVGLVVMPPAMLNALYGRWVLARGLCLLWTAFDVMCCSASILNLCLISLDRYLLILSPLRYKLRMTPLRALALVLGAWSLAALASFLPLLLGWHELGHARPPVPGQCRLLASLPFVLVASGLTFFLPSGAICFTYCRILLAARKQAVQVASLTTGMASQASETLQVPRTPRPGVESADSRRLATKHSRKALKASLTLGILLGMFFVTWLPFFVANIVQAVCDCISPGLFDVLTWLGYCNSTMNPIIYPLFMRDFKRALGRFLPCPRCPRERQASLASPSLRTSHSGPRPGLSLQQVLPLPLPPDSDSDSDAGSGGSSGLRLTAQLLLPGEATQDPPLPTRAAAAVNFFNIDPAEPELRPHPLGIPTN

`O=S(=O)(c1cccc(Cl)c1)c1cn(C2CCNC2)c2ncccc12` (configuration not stated) yielded a Ki in test [1] of 0.0015 µM. The concentration giving a half-maximal response (EC50) in test [2] turned out to be 1.68 µM.

`CN1CCC(n2cc(S(=O)(=O)c3c(Cl)nc4sccn34)c3cccnc32)C1` (configuration not stated): the Ki in test [1] stood at 0.0008 µM. Besides, the IC50 in test [3] worked out at 0.026 µM.

The molecule `CN1CCC(n2cc(S(=O)(=O)c3ccccc3)c3cccnc32)C1` (configuration not stated) returned a Ki in test [1] of 0.0025 µM. For the same molecule, in test [2], the EC50 stood at 2.03 µM.

In turn, `O=S(=O)(c1ccccc1F)c1cn(C2CCNC2)c2ncccc12` (configuration not stated) showed a Ki in test [1] of 0.002 µM. For the same molecule, in test [3], the %max is 100% and the 50% inhibitory concentration (IC50) amounted to 0.05 µM.

Molecule `O=S(=O)(c1ccc(Cl)cc1)c1cn(C2CCNC2)c2ncccc12` (configuration not stated) yielded a Ki in test [1] of 0.0055 µM. In test [3], the %max was determined as 94% and the IC50 was found to be 0.34 µM.

For `O=S(=O)(c1ccccc1)c1cn(C2CCCNC2)c2ncccc12` (configuration not stated), in test [1], affinity was put at a Ki of 0.0049 µM. Moreover, the EC50 in test [2] was 0.047 µM.

Turning to `CN1CCCC(n2cc(S(=O)(=O)c3cc(Cl)cc(Cl)c3)c3cccnc32)C1` (configuration not stated), the Ki in test [1] stood at 0.0039 µM. For the same molecule, the EC50 in test [2] turned out to be 0.0387 µM.

As to `O=S(=O)(c1cn(C2CCNC2)c2ncccc12)c1c(Cl)nc2sccn12` (configuration not stated), the EC50 in test [2] turned out to be 0.08 µM.

The molecule `O=S(=O)(c1cccc(Br)c1)c1cn(C2CCCNC2)c2ncccc12` (configuration not stated) showed a Ki in test [1] of 0.0038 µM. Moreover, the EC50 in test [2] was found to be 0.072 µM.

With `CCN1CCCC(n2cc(S(=O)(=O)c3ccc(Cl)cc3)c3cccnc32)C1` (configuration not stated), the Ki in test [1] was 0.0335 µM. Also, in test [3], the IC50 was 0.07 µM and the Imax is 71%.

For the molecule `O=S(=O)(c1cn(C2CCCNC2)c2ncccc12)c1c(Cl)nc2sccn12` (configuration not stated), the affinity in test [1], expressed as Ki, was 0.0007 µM. In addition, the EC50 in test [2] was 0.066 µM.

Consider `CCN1CCC(n2cc(S(=O)(=O)c3cccc(Cl)c3)c3cccnc32)C1` (configuration not stated), for which, in test [1], the Ki was 0.0033 µM. In test [3], the %max stood at 93% and the IC50 is 0.12 µM.

As to `O=S(=O)(c1cccc(C(F)(F)F)c1)c1cn(C2CCCNC2)c2ncccc12` (configuration not stated), in test [1], the Ki was found to be 0.0046 µM. Also, in test [2], the EC50 turned out to be 0.273 µM.

As to `CN1CCCC(n2cc(S(=O)(=O)c3ccc(Cl)s3)c3cccnc32)C1` (configuration not stated), in test [1], the inhibitory constant (Ki) was 0.0019 µM. Besides, the EC50 in test [2] came out at 0.071 µM.

Consider `CN1CCCC(n2cc(S(=O)(=O)c3cccc(F)c3)c3cccnc32)C1` (configuration not stated), for which the Ki in test [1] came out at 0.0047 µM. For the same molecule, in test [2], the EC50 was found to be 0.306 µM.

In the case of `CN1CCCC(n2cc(S(=O)(=O)c3c(Cl)nc4sccn34)c3cccnc32)C1` (configuration not stated), the affinity in test [1] corresponds to a Ki of 0.002 µM. Besides, the EC50 in test [2] turned out to be 0.025 µM.

Regarding `CCN1CCC(n2cc(S(=O)(=O)c3c(Cl)nc4sccn34)c3cccnc32)C1` (configuration not stated), the Ki in test [1] was found to be 0.0014 µM. Also, the half-maximal inhibitory concentration (IC50) in test [3] was 0.01 µM.

The molecule `O=S(=O)(c1ccc(C(F)(F)F)cc1)c1cn(C2CCCNC2)c2ncccc12` (configuration not stated) displayed a Ki in test [1] of 0.012 µM. In addition, in test [2], the EC50 amounted to 0.414 µM.

As for `CC(C)N1CCCC(n2cc(S(=O)(=O)c3c(Cl)nc4sccn34)c3cccnc32)C1` (configuration not stated), the Ki in test [1] is 0.0017 µM. Further, the IC50 in test [3] was found to be 0.008 µM.

`O=S(=O)(c1cccc(C(F)(F)F)c1)c1cn(C2CCNC2)c2ncccc12` (configuration not stated): the affinity in test [1] corresponds to a Ki of 0.0013 µM. Besides, the EC50 in test [2] was 0.52 µM.

In test [1], `CN1CCC(n2cc(S(=O)(=O)c3ccccc3F)c3cccnc32)C1` (configuration not stated) registered a Ki of 0.0056 µM. In test [3], the %max turned out to be 69% and the IC50 is 0.186 µM.

Regarding `CCN1CCCC(n2cc(S(=O)(=O)c3ccc(Cl)s3)c3cccnc32)C1` (configuration not stated), in test [1], the Ki worked out at 0.0032 µM. Moreover, the EC50 in test [2] is 0.05 µM.

In test [1], `CN1CCC(n2cc(S(=O)(=O)c3ccc(Cl)cc3)c3cccnc32)C1` (configuration not stated) came in with an inhibitory constant (Ki) of 0.0042 µM. In test [3], the %max is 98% and the IC50 stood at 0.095 µM.

`O=S(=O)(c1ccc(Cl)cc1)c1cn(C2CCCNC2)c2ncccc12` (configuration not stated): the Ki in test [1] was determined as 0.0076 µM. Moreover, in test [3], the IC50 was determined as 0.682 µM and the Imax was found to be 76%.

`CC(C)N1CCCC(n2cc(S(=O)(=O)c3ccc(Cl)cc3)c3cccnc32)C1` (configuration not stated): the Ki in test [1] turned out to be 0.0111 µM. In addition, in test [3], the IC50 was 0.338 µM and the Imax was 74%.

With `CN1CCCC(n2cc(S(=O)(=O)c3ccc(Cl)cc3)c3cccnc32)C1` (configuration not stated), the Ki in test [1] is 0.0115 µM. Besides, in test [3], the IC50 worked out at 0.028 µM and the Imax is 63%.

Regarding `O=S(=O)(c1cccc(Br)c1)c1cn(C2CCNC2)c2ncccc12` (configuration not stated), the Ki in test [1] was determined as 0.0013 µM. Besides, the EC50 in test [2] was 0.035 µM.

`CC(C)N1CCCC(n2cc(S(=O)(=O)c3cccc(F)c3)c3cccnc32)C1` (configuration not stated): the Ki in test [1] is 0.0034 µM. Further, the EC50 in test [2] amounted to 0.172 µM.

As to `O=S(=O)(c1ccccc1F)c1cn(C2CCCNC2)c2ncccc12` (configuration not stated), in test [1], affinity was put at a Ki of 0.002 µM. Also, in test [3], the IC50 worked out at 0.05 µM and the Imax was found to be 100%.

In test [1], `CN1CCC(n2cc(S(=O)(=O)c3cccc(Cl)c3)c3cccnc32)C1` (configuration not stated) showed a Ki of 0.0015 µM. Moreover, in test [3], the %max came out at 85% and the IC50 was 0.142 µM.

Consider `CN1CCC(n2cc(S(=O)(=O)c3ccccc3Cl)c3cccnc32)C1` (configuration not stated), for which affinity in test [1] was put at a Ki of 0.0022 µM. Besides, in test [3], the %max was 91% and the IC50 amounted to 0.091 µM.

`O=S(=O)(c1cccc(F)c1)c1cn(C2CCNC2)c2ncccc12` (configuration not stated): the Ki in test [1] is 0.0027 µM. Also, the EC50 in test [2] was found to be 0.278 µM.

On to `O=S(=O)(c1cn(C2CCNC2)c2ncccc12)c1cccc2cccnc12` (configuration not stated), for which, in test [1], the Ki amounted to 0.0057 µM. Moreover, in test [3], the %max is 100% and the IC50 is 0.643 µM.

In test [1], `CC(C)N1CCCC(n2cc(S(=O)(=O)c3cccc(Br)c3)c3cccnc32)C1` (configuration not stated) came in with a Ki of 0.0094 µM. In test [3], the IC50 is 0.492 µM and the Imax was 77%.

Molecule `O=S(=O)(c1ccccc1Cl)c1cn(C2CCCNC2)c2ncccc12` (configuration not stated) gave an inhibition constant Ki in test [1] of 0.0037 µM. Moreover, the EC50 in test [2] came out at 0.05 µM.

The molecule `CCN1CCCC(n2cc(S(=O)(=O)c3c(Cl)nc4sccn34)c3cccnc32)C1` (configuration not stated) gave a Ki in test [1] of 0.0007 µM. Further, the EC50 in test [2] worked out at 0.034 µM.

Turning to `CCN1CCC(n2cc(S(=O)(=O)c3cccc(F)c3)c3cccnc32)C1` (configuration not stated), in test [1], the Ki was found to be 0.0083 µM. In test [3], the %max is 89% and the IC50 is 0.132 µM.

Take `O=S(=O)(c1cccc(F)c1)c1cn(C2CCCNC2)c2ncccc12` (configuration not stated): the Ki in test [1] was determined as 0.0024 µM. The EC50 in test [2] was determined as 0.067 µM.

In test [1], `CN1CCCC(n2cc(S(=O)(=O)c3cccc(C(F)(F)F)c3)c3cccnc32)C1` (configuration not stated) registered a Ki of 0.0021 µM. For the same molecule, in test [2], the EC50 was 0.049 µM.

With `CN1CCC(n2cc(S(=O)(=O)c3ccc(F)cc3)c3cccnc32)C1` (configuration not stated), the affinity in test [1] corresponds to a Ki of 0.005 µM. Also, in test [3], the %max is 85% and the IC50 is 0.213 µM.

In the case of `O=S(=O)(c1cc(Cl)cc(Cl)c1)c1cn(C2CCCNC2)c2ncccc12` (configuration not stated), the Ki in test [1] was found to be 0.0061 µM. Also, the EC50 in test [2] turned out to be 0.297 µM.

In test [1], `CN1CCC(n2cc(S(=O)(=O)c3cccc(Br)c3)c3cccnc32)C1` (configuration not stated) gave a Ki of 0.0009 µM. In addition, in test [3], the %max was determined as 98% and the IC50 is 0.023 µM.

Consider `CCN1CCC(n2cc(S(=O)(=O)c3ccccc3)c3cccnc32)C1` (configuration not stated), for which the Ki in test [1] was found to be 0.011 µM. In test [3], the %max worked out at 75% and the IC50 was found to be 0.056 µM.

For the molecule `CCN1CCCC(n2cc(S(=O)(=O)c3ccccc3)c3cccnc32)C1` (configuration not stated), the Ki in test [1] was determined as 0.0036 µM. Further, in test [3], the IC50 stood at 0.026 µM and the Imax turned out to be 58%.

Turning to `O=S(=O)(c1cccc(Cl)c1)c1cn(C2CCCNC2)c2ncccc12` (configuration not stated), the inhibition constant Ki in test [1] is 0.0013 µM. Besides, in test [2], the EC50 is 0.03 µM.

`O=S(=O)(c1ccc(Br)cc1)c1cn(C2CCNC2)c2ncccc12` (configuration not stated) returned a Ki in test [1] of 0.0043 µM. Moreover, in test [3], the %max came out at 96% and the IC50 is 0.135 µM.

Consider `O=S(=O)(c1ccc(Cl)s1)c1cn(C2CCCNC2)c2ncccc12` (configuration not stated), for which affinity in test [1] was put at a Ki of 0.0012 µM. For the same molecule, in test [2], the EC50 worked out at 0.098 µM.

Turning to `CCN1CCCC(n2cc(S(=O)(=O)c3cc(Cl)cc(Cl)c3)c3cccnc32)C1` (configuration not stated), in test [1], affinity was put at a Ki of 0.0135 µM. Also, the EC50 in test [2] was found to be 0.067 µM.

Molecule `O=S(=O)(c1ccc(F)cc1)c1cn(C2CCNC2)c2ncccc12` (configuration not stated) gave a Ki in test [1] of 0.0085 µM. Also, in test [2], the EC50 was 1.65 µM.
